In the library only some 3.9% were active in any assay of this set; here they are far more common.
TAAR1 ag: human TAAR1 agonists, primary screen, Fluo-8 calcium fluorescence, CHO RD-HGA16 cells | activation, % at 3 µM | 0.99% of 360,000 active | AID 624467, 2012 | Trace amine-associated receptor 1 (Homo sapiens), Q96RJ0 | vehicle wells 0%, saturating PEA agonist 100%;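 active means activation above the mean activation of all test compounds in the run plus 3 SD, cut at about 38% in these data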
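Test system: RD-HGA16 (CHO) cells co-expressing Gα16 and hTAAR1 | Doses: Single dose, 3 µM | Schedule: 17-24 h seeding, 75 min 37 °C dye, 30 min RT | Evaluation: % activation from peak over basal fluorescence ratio, DMSO-to-PEA scaled | Technique: Kinetic Fluo-8 calcium fluorescence | Benchmarks: Low control DMSO, high control PEA (EC100)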
TAAR1 antag: human TAAR1 antagonists, primary screen, Fluo-8 calcium fluorescence, CHO RD-HGA16 cells; AID 624466, 2012; antagonist; 1.5% of 360,000 active; inhibition, % at 3 µM; Trace amine-associated receptor 1 (Homo sapiens), Q96RJ0;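 active means inhibition above a per-plate cutoff, the mean inhibition of test compounds on that plate plus 3 SD, cut at about 49% in these data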;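 further: 0% = DMSO plus EC80 beta-PEA response and 100% = DMSO alone without agonist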
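System: CHO RD-HGA16 cells bearing hTAAR1. Reagent: EC80 β-phenethylamine stimulus. Schedule: seeding 17-24 h prior, 75-min 37 °C, 30-min RT dye loading. Signal: Fluo-8 intracellular calcium dye fluorescence, real-time kinetic reads. Read-out: % inhibition from peak post-agonist over basal fluorescence ratio. Benchmarks: vehicle wells and EC80 agonist wells. Replicates: n of 1.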
CHRM1 PAM: human M1 muscarinic receptor positive allosteric modulators, primary screen, CHO-K1 cells, Fluo-8 calcium fluorescence, 1536-well; activation, % at 3 µM; Muscarinic acetylcholine receptor M1 (Homo sapiens), P11229; CHO-K1 hM1, ACh EC20; 0% = ACh EC20, 100% = maximal ACh; 0.088% of 360,000 active; AID 588819, 2011; in the data active means activation above about 19%, passing the limit was not always enough
Target sequence (P11229 whole entry, looked up): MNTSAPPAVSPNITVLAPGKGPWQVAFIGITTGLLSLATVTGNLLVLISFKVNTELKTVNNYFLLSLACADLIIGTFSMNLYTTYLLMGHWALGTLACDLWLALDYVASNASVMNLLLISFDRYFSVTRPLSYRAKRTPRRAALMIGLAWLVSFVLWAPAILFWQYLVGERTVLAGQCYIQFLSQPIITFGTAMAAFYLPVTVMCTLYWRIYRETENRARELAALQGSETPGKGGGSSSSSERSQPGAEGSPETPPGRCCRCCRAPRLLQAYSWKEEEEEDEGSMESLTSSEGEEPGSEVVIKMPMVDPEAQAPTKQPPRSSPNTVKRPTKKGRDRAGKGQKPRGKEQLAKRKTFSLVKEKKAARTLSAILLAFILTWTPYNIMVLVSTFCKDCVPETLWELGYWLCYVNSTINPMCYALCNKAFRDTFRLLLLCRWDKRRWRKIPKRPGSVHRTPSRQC
CHRM1 antagonist: human M1 muscarinic receptor antagonists, primary screen, CHO-K1 cells, Fluo-8 calcium fluorescence, 1536-well; AID 588852, 2011; CHO-K1 hM1, ACh EC80 antagonist; 1.3% of 360,000 active; inhibition, % at 3 µM;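 active means percent inhibition above its own plate's cutoff, namely the mean of that plate's compound wells plus 3 SD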;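 further: peak over basal fluorescence ratio during 140 s after agonist addition; 0% = ACh EC80 plus DMSO and 100% = DMSO alone without agonist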
CHRM1 agonist: human M1 muscarinic receptor agonists, primary screen, Fluo-8 calcium fluorescence, CHO-K1 cells, HTS. CHO-K1 hM1, agonist mode; 0% DMSO, 100% acetylcholine EC100. activation, % at 3 µM. 0.33% of 360,000 active. AID 588814, 2011;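 active means activation above the run's mean compound activation plus 3 SD, cut at about 16% in these data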;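 further: peak over basal fluorescence ratio within a 140 s kinetic read after compound addition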
m5-HT2A agonist: mouse Htr2a agonists via beta-arrestin recruitment, primary screen, cell-based, luminescence; CHO-K1 mHTR2A beta-arrestin complementation; percent of 30 µM serotonin response; activation, % at 7.6 µM; 0.66% of 360,000 active; AID 624169, 2012; 5-hydroxytryptamine receptor 2A (Mus musculus), P35363;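 active means activation above a run cutoff, the mean activation of all tested compounds plus 3 SD, cut at about 14% in these data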;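 further: 0% = plate median of compound wells and 100% = 30 µM serotonin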
TAAR1 nonsel count: nonselective antagonists in TAAR1 counter-screen cells, counter-screen for hTAAR1 antagonist project, cell-based, fluorescence, calcium; shares compounds with TAAR1 antag; counterscreen cell line, antagonist mode; inhibition, % at 3 µM; 77% of 2,400 active; AID 651780, 2012; in the data active means inhibition above about 22%;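 further: CHO-Ga16 host cells stimulated with ATP at an EC80 level; 0% = agonist EC80 plus vehicle and 100% = vehicle without agonist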
TAAR1 antag conf: human TAAR1 antagonists, retest of hits, confirmation, cell-based, fluorescence. shares compounds with TAAR1 antag. TAAR1-expressing cells, fluorescence antagonist read-out. inhibition, % at 3 µM. 40% of 2,400 active. AID 651785, 2012; in the data active means inhibition above about 49%;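 further: CHO-Ga16 host cells challenged with agonist PEA near its EC80; 0% = agonist at EC80 plus vehicle and 100% = vehicle with no agonist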
Ga16 ag counter: calcium activation in Ga16-expressing cells, counter-screen for TAAR1 antagonist project, cell-based, fluorescence. agonist counterscreen. shares compounds with TAAR1 antag. activation, % at 3 µM. AID 651953, 2012. 18% of 2,400 active; in the data active means activation above about 12%;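 further: 0% = vehicle wells and 100% = saturating stimulus response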
TAAR1 ag count: TAAR1 activation by candidate antagonists – cell-based, fluorescence, counter-screen for TAAR1 antagonist project; hTAAR1 cell line, agonist mode; activation, % at 3 µM; shares compounds with TAAR1 antag; 2% of 2,400 active; in the data active means activation above about 37%;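 further: CHO cells stably expressing TAAR1 with calcium dye readout; 0% = DMSO vehicle and 100% = full agonist response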
* hit, by the source's call; . = no result given.

SMILES	TAAR1 ag	TAAR1 antag	CHRM1 PAM	CHRM1 antagonist	CHRM1 agonist	m5-HT2A agonist	TAAR1 nonsel count	TAAR1 antag conf	Ga16 ag counter	TAAR1 ag count
C[C@@H]1CNC(=O)c2c(C(=O)N3CCN(c4ccccc4)CC3)ncn21	0.1	-1.3	.	.	.	.	.	.	.	.
CC(C)Cc1nnc(NC(=O)c2cc(-c3ccccc3)nc3ccccc23)s1	0.5	-1.6	-3.8	3.0	-3.1	-0.7	.	.	.	.
O=C(CCN1C(=O)/C(=C/c2cccs2)SC1=S)Nc1cccc(O)c1	27.6	72.4*	0.0	2.3	5.1	-3.6	46.7*	60.3*	15.6*	17.7
O=C(Nc1cccc(S(=O)(=O)NC2=NCCCCC2)c1)c1cc(-c2ccccc2)nc2ccccc12	18.6	63.5*	-1.5	3.5	-3.0	0.2	28.2*	49.7*	10.3	6.2
COC(=O)c1ccc(NC(=O)C(OC)c2ccccc2)cc1 (configuration not stated)	12.3	-7.0	7.8	9.5	1.0	-3.0	.	.	.	.
CC(NC(=O)c1cccs1)c1ccc(Br)cc1 (configuration not stated)	2.6	-29.1	5.0	-6.3	-3.7	0.2	.	.	.	.
COC(=O)c1cc2c(c3c4cc(OC)ccc4n(C(=O)c4ccccc4)c13)C(=O)N(Cc1ccco1)C2	15.0	65.4*	.	.	.	.	29.4*	49.6*	7.3	6.3
COc1ccc(-c2noc(N3CCC(C(=O)Nc4ccc(OC)cc4OC)CC3)n2)cc1	-0.9	-27.6	6.8	-11.3	0.3	-2.9	.	.	.	.
NC(=O)C1CCN(C(=O)c2ccc3c(=O)n(Cc4ccco4)c(SCc4ccc([N+](=O)[O-])cc4)nc3c2)CC1	2.7	49.3*	12.0	-5.3	0.9	0.8	30.8*	41.2	5.2	7.0
OC(c1ccc(F)c(F)c1)c1nc(-c2ccc3ccccc3c2)cs1 (configuration not stated)	22.7	55.3*	2.2	-7.1	-1.7	1.8	32.4*	36.9	12.8*	13.8
C[C@H](NC(=O)c1nc[nH]c1C(=O)NCc1ccc(CNC(=O)OC(C)(C)C)cc1)c1ccccc1	35.8	68.0*	-18.4	30.5	-3.2	0.2	38.2*	41.9	10.5	17.0
CCSc1nnc(NC(=O)C2CC(=O)N(Cc3ccccc3)C2)s1 (configuration not stated)	1.5	2.2	-5.5	9.0	-1.4	-0.4	.	.	.	.
COc1ccccc1CCC(=O)N1CCN(S(=O)(=O)c2cccc(F)c2)CC1	4.4	-26.5	1.6	-1.7	-0.7	0.3	.	.	.	.
CCOc1ccc(S(=O)(=O)Nc2cccc(C(=O)N3CCN(c4ccccn4)CC3)c2)cc1	11.5	52.5*	-7.4	1.1	1.1	7.3	31.4*	49.1*	15.6*	15.2
COc1ccc(CCn2c(C)cc(C(=O)CSc3nc(N)cc(=O)[nH]3)c2C)cc1	19.8	51.3*	-13.3	20.5	-6.9	0.6	37.3*	47.9	8.0	5.6
Cn1c(CNC(=O)c2ccco2)nnc1SCC(=O)Nc1c(F)cc(F)cc1Br	9.1	-6.8	-1.9	8.0	-4.0	-1.6	.	.	.	.
CCCC(C(=O)Nc1ccc(C)c(S(=O)(=O)N2CCOCC2)c1)c1ccccc1 (configuration not stated)	0.4	-56.1	3.2	-5.7	-2.2	-3.6	.	.	.	.
CCN(CC)S(=O)(=O)c1ccc(C(O)=C(C#N)c2nc3ccccc3n2C)cc1	16.1	65.6*	-4.5	-5.2	-1.7	3.0	30.5*	58.7*	13.1*	14.6
Cn1c(=O)n(C)c2cc([N+](=O)[O-])c(N3CCN(S(=O)(=O)c4ccccc4)CC3)cc21	21.9	61.9*	-17.9	14.0	-6.0	-1.2	26.3*	54.0*	14.7*	23.1
COc1cccc(/C=C2\SC(=O)N(CC(=O)NC3C=CS(=O)(=O)C3)C2=O)c1 (configuration not stated)	5.3	-2.5	19.8	-20.7	-4.6	-1.2	.	.	.	.
Cc1nc2ccccc2c(=O)n1/N=C/c1ccc(C(C)C)cc1	3.5	61.0*	-0.6	4.2	-2.7	0.0	30.9*	43.3	1.7	-2.6
CCN(CC(=O)Nc1ccc(NC(C)=O)cc1)C(=O)CSCC(=O)Nc1ccc(C)cc1	0.5	0.6	3.9	-8.4	-3.2	0.8	.	.	.	.
COc1cccc(NC(=O)C2CCN(C(=O)[C@@H]3Cc4ccccc4CN3C(=O)OC(C)(C)C)CC2)c1	14.6	52.6*	1.2	12.7	5.8	-4.2	24.5*	44.3	9.9	15.1
CCCC(=O)N1CCC1(C)C(=O)NS(=O)(=O)c1cccc(Cl)c1 (configuration not stated)	1.2	8.5	4.3	-9.5	-2.2	2.6	.	.	.	.
Cc1cccc(CN2C(=O)[C@H]3Cc4c([nH]c5ccccc45)C(C)(C)N3C2=O)c1	9.7	60.5*	-10.7	21.1	-4.3	-3.2	24.1*	25.9	2.4	1.9
COc1ccccc1CN(Cc1nc2ccccc2c(=O)[nH]1)S(=O)(=O)c1ccc(C)cc1	1.2	52.7*	.	.	.	.	14.5	37.9	7.6	10.5
Cc1ccc2c(c1)-c1c(cnn1CC(=O)O)CO2	4.0	-10.7	8.4	-14.0	-3.6	1.4	.	.	.	.
O=C(Nc1ccc2c(c1)CCCN2C(=O)c1cccs1)c1cccc(F)c1	6.3	69.5*	-12.5	12.9	0.3	-9.2	28.6*	45.1	6.9	2.7
Cn1c2ccccc2c(=O)c2ccc(C#CC3(O)CCCCC3)cc21	20.4	70.7*	-22.7	39.2*	-4.7	9.0	38.1*	54.7*	11.0	8.8
